Source: PubChem (The Scripps Research Institute Molecular Screening Center)
Compounds with a hit are over-represented: about 2% of the library has one in this group of screens.
M1 antag: antagonists of human M1 muscarinic receptor | P11229 | CHO-K1 hM1, Fluo-8 calcium fluorescence, ACh EC80 antagonist | inhibition, % at 3 µM | hit rate 1.3% among 360,000 | AID 588852;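 active means percent inhibition above its own plate's cutoff, namely the mean of that plate's compound wells plus 3 SD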;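 further: peak over basal fluorescence ratio during 140 s after agonist addition; 0% = ACh EC80 plus DMSO and 100% = DMSO alone without agonist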
Target sequence (P11229 whole entry, looked up): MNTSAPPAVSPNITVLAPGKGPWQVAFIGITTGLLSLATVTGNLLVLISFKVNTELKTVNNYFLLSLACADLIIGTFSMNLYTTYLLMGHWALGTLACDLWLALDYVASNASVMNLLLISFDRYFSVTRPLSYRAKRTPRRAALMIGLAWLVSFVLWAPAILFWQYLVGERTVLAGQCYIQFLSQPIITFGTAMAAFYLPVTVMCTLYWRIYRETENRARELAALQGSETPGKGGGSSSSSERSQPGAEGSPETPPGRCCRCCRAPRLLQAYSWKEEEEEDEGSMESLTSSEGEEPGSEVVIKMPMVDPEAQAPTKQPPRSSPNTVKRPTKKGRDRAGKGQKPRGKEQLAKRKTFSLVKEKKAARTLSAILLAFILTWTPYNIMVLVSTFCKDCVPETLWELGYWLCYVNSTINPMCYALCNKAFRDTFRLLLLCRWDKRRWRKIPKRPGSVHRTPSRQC
M5 PAM: positive allosteric modulators of human muscarinic M5 receptor; hit rate 0.3% among 360,000; activation, % at 3 µM; P08912; CHO-K1 hM5, Fluo-8 calcium, ACh EC20 PAM; 0% = ACh EC20, 100% = ACh EC100;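 active means activation above the run cutoff, the mean activation of all test compounds plus 3 SD, cut at about 18% in these data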
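Measured by: Fluo-8 calcium fluorescence; material: human M5 receptor in CHO-K1 cells; schedule: Post-acetylcholine fluorescence recording 140 s; benchmarks: low control EC20 acetylcholine (0%), high control EC100 acetylcholine (100%); read-out: Max/basal fluorescence ratio as % of EC20–EC100 ACh window; compound: single dose, 3 µM nominal final test concentration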
M1 ag: human M1 muscarinic receptor agonism. P11229. CHO-K1 hM1, Fluo-8 calcium fluorescence, agonist mode; 0% DMSO, 100% acetylcholine EC100. activation, % at 3 µM. hit rate 0.33% among 360,000. AID 588814;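 active means activation above the run's mean compound activation plus 3 SD, cut at about 16% in these data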;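 further: peak over basal fluorescence ratio within a 140 s kinetic read after compound addition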
M5 ag: agonists of human muscarinic M5 receptor (CHRM5); CHO-K1 hM5 cells, Fluo-8 calcium fluorescence; 0% DMSO wells, 100% maximal acetylcholine response; AID 624037; activation, % at 3 µM; hit rate 0.19% among 360,000;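 active means activation above the run's mean over test compounds plus 3 SD, cut at about 23% in these data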;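 further: signal is peak over basal fluorescence ratio across the kinetic read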
M5 antag: antagonists of human muscarinic M5 receptor (CHRM5). P08912. CHO-hM5 cells, Fluo-8 calcium fluorescence, ACh EC80. inhibition, % at 3 µM. hit rate 0.59% among 360,000. AID 624040;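 active means inhibition above a per-plate cutoff, the mean of that plate's test compounds plus 3 SD, cut at about 27% in these data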;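 further: 0% = acetylcholine EC80 with DMSO and 100% = DMSO without agonist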
M1 PAM: positive allosteric modulators of human M1 muscarinic receptor; P11229; CHO-K1 hM1, Fluo-8 calcium fluorescence, ACh EC20; 0% = ACh EC20, 100% = maximal ACh; activation, % at 3 µM; hit rate 0.088% among 360,000; AID 588819; in the data active means activation above about 19%, passing the limit was not always enough
* = called active by the depositor.

Results for COc1ccc(CNC(=O)C2CC(c3ccccc3[N+](=O)[O-])=NO2)cc1 (stereo not given) ?
M1 antag: -5.7; M5 PAM: 0.9; M1 ag: -1.0; M5 ag: -3.2; M5 antag: 7.9; M1 PAM: 11.7

Results for CC(=O)OCCNc1cc(N2CCN(C)CC2)c2noc3c2c1C(=O)c1ccccc1-3 ?
M1 antag: -10.2; M5 PAM: -4.9; M1 ag: -3.3; M5 ag: 1.4; M5 antag: 6.7; M1 PAM: 10.8

What do the screens show for `Cc1ccc2nc(/C(C#N)=C\c3ccc(N4CCOCC4)o3)[nH]c2c1`?
M1 antag: 20.2; M5 PAM: -3.7; M1 ag: 30.9*; M5 ag: 6.5; M5 antag: 9.2; M1 PAM: -12.2

Results for C[C@@H]1CN([C@@H](C)CO)C(=O)CCCn2nncc2CO[C@H]1CN(C)C(=O)Cc1ccccc1 ?
M1 antag: -5.2; M5 PAM: 2.5; M1 ag: -4.4; M5 ag: -0.4; M5 antag: 6.2; M1 PAM: 2.7

What do the screens show for `CN1CCN(/N=C/c2ccc(OCc3ccccc3)cc2)CC1`?
M1 antag: 57.5*; M5 PAM: -27.5; M1 ag: -5.0; M5 ag: -18.2; M5 antag: 4.0; M1 PAM: -25.4

How did CC1Cc2ccccc2N1S(=O)(=O)c1cccc(C(=O)NNC(=O)c2ccccc2F)c1 (stereo not given) do in these assays?
M1 antag: 2.4; M5 PAM: -5.3; M1 ag: -4.6; M5 ag: 0.1; M5 antag: 0.9; M1 PAM: 0.2

What do the screens show for `COc1ccc2c(c1OC)C(=O)N1c3ccccc3C(=O)N(c3ccccc3)C21` (stereo not given)?
M1 antag: 32.3*; M5 PAM: -17.8; M1 ag: 0.7; M5 ag: 4.4; M5 antag: 18.4; M1 PAM: -5.2

What do the screens show for `O=C(NCc1ccccc1)NCC12CC3CC(CC(C3)C1)C2`?
M1 antag: 28.4; M5 PAM: -15.1; M1 ag: -2.1; M5 ag: 8.7; M5 antag: 14.8; M1 PAM: -11.5

What do the screens show for `CCCOc1ccc(C(=O)N2CCCC2C(=O)O)cc1` (stereo not given)?
M1 antag: -24.1; M5 PAM: -1.8; M1 ag: 2.9; M5 ag: 2.2; M5 antag: -3.1; M1 PAM: 27.8*

Results for CC(=O)c1ccc(OCc2nnn(CC(=O)NS(=O)(=O)Cc3ccccc3)c2-c2ccccc2)cc1 ?
M1 antag: 17.7; M5 PAM: -0.7; M1 ag: -1.2; M5 ag: 1.4; M5 antag: -1.1; M1 PAM: -6.2

How did COc1ccc(NS(=O)(=O)c2cc(N)ccc2N2CCCC2)cc1 do in these assays?
M1 antag: -17.8; M5 PAM: -7.1; M1 ag: -1.4; M5 ag: -0.3; M5 antag: 18.1; M1 PAM: 13.5

How did Cc1nn(C)cc1CN(C)C(=O)c1cc(-c2ccccc2)nc2ccc(Br)cc12 do in these assays?
M1 antag: 34.3*; M5 PAM: -25.7; M1 ag: -1.1; M5 ag: -0.8; M5 antag: 23.0; M1 PAM: -6.8

Results for COc1ccc(OC)c(CN2CCN(C(=O)c3cc(S(=O)(=O)Nc4ccccc4OC)ccc3C)CC2)c1 ?
M1 antag: -1.4; M5 PAM: -1.9; M1 ag: -0.7; M5 ag: 1.2; M5 antag: -9.3; M1 PAM: 0.7

Results for CCc1nc2ccc(C(=O)N3CCN(C(=O)c4ccco4)CC3)cn2c1N(CC)Cc1cccc(Br)c1 ?
M1 antag: -3.8; M5 PAM: -8.9; M1 ag: -8.2; M5 ag: -3.4; M5 antag: 2.6; M1 PAM: -12.8

Results for COc1cc(/C=C2\SC(=S)N(Nc3ccccc3)C2=O)ccc1O ?
M1 antag: 23.6; M5 PAM: -11.2; M1 ag: 22.6*; M5 ag: 29.3*; M5 antag: 28.6*; M1 PAM: -10.7

Results for O=c1c2ccccc2nc2sc(Nc3cccc(Cl)c3)nn12 ?
M1 antag: -4.2; M5 PAM: 19.7*; M1 ag: -3.0; M5 ag: 5.7; M5 antag: -15.1; M1 PAM: 3.4

Results for CCCNC(=O)C1(C)CCN(C(=O)c2ccc3c(c2)CCO3)C1 (stereo not given) ?
M1 antag: -37.6; M5 PAM: 7.3; M1 ag: 5.3; M5 ag: 2.8; M5 antag: -0.6; M1 PAM: 30.6*

What do the screens show for `COc1ccc(C(NC(=O)C2CCN(CCCOc3ccccc3)CC2)c2cccs2)cc1` (stereo not given)?
M1 antag: -4.3; M5 PAM: -1.8; M1 ag: -3.5; M5 ag: -0.3; M5 antag: -5.6; M1 PAM: -0.4

What do the screens show for `c1ccc(SCCc2ccncc2)cc1`?
M1 antag: 101.0*; M5 PAM: 0.8; M1 ag: -8.6; M5 ag: -9.0; M5 antag: -1.2; M1 PAM: -29.3

Results for O=Cc1ccc(N2Cc3ccccc3C2)cc1 ?
M1 antag: -12.4; M5 PAM: 1.8; M1 ag: -3.4; M5 ag: -2.3; M5 antag: 2.2; M1 PAM: 3.9

What do the screens show for `Cc1cc(C)cc(CN2CCC(Oc3ccc(C(=O)N4CCCC4)cc3)CC2)c1`?
M1 antag: 8.6; M5 PAM: -8.9; M1 ag: -4.2; M5 ag: -9.7; M5 antag: 12.0; M1 PAM: -8.9

How did Cc1ccc(CN2CCC(n3nccc3NC(=O)CCOc3ccccc3)CC2)cc1C do in these assays?
M1 antag: 1.8; M5 PAM: -5.2; M1 ag: -5.1; M5 ag: -5.7; M5 antag: 12.6; M1 PAM: -3.2

What do the screens show for `CN(C)c1ccc(C=C2SC(=S)N(Cc3ccco3)C2=O)cc1`?
M1 antag: 17.1; M5 PAM: -8.4; M1 ag: 20.4*; M5 ag: 13.1; M5 antag: 19.4; M1 PAM: -15.9

How did CN(C(=O)COC(=O)c1ccc(CN2CCCC2=O)cc1)c1ccccc1 do in these assays?
M1 antag: 67.7*; M5 PAM: -10.1; M1 ag: -7.9; M5 ag: -1.0; M5 antag: 7.6; M1 PAM: -28.5

Results for COc1cccc(NC(=S)N2CCC(NC(=O)C3CCCCC3)CC2)c1 ?
M1 antag: -10.7; M5 PAM: -3.1; M1 ag: -5.8; M5 ag: -3.8; M5 antag: 4.5; M1 PAM: 7.0
